Assay outcomes as filed in PubChem BioAssay.
Shown are actives, neighbours in structure and some others; about 2.3% of the full set was active somewhere.
PREPL inhibitor: inhibits the human prolyl oligopeptidase-like enzyme; Q4J6C6; recombinant PREPL, fluorescence polarization activity-based probe; inhibition, % at 5.96 µM; hit rate 0.68% among 320,000; AID 2751; in the data active means inhibition above about 43%;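 further: 0% = enzyme with DMSO and 100% = wells lacking enzyme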
PP5 primary: blocks human protein phosphatase 5 activity; P53041; purified PP5c, OMFP substrate fluorescence; inhibition, % at 6.7 µM; hit rate 0.18% among 320,000; AID 1987;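 active means inhibition above the campaign's mean inhibition across all tested compounds plus 3 SD, cut at about 9.5% in these data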;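 further: 0% = DMSO only and 100% = 100 µM cantharidin control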
PP1 counter: counter-screen for PP5 inhibitors: inhibitors of human PP1-alpha; inhibition, % at 6.7 µM; P62136; hit rate 0.9% among 320,000; AID 2235; purified PP1alpha, OMFP fluorescence;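 active means inhibition above the mean inhibition of all tested compounds plus 3 SD, computed separately for each screening campaign, cut at about 15% in these data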
Target sequence (P62136 whole entry, looked up): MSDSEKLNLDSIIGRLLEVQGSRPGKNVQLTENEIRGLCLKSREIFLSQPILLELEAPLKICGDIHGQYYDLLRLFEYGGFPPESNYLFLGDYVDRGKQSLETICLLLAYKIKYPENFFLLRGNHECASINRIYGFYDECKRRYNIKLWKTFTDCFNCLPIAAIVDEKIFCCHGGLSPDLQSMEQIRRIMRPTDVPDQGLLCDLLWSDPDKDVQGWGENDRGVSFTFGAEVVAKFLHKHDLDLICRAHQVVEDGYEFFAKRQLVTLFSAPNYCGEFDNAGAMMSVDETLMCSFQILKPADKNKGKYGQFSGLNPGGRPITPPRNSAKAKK
Fh CTSL1 inh: counter-screen for PFM18AAP inhibitors: inhibitors of F. hepatica cathepsin L1; recombinant F. hepatica cathepsin L1, Z-Leu-Arg-MCA fluorescence; AID 1906; hit rate 0.49% among 300,000; inhibition, % at 5.96 µM;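 active means inhibition above the mean of all tested compounds plus 3 SD, set per screening campaign, cut at about 17% in these data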;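 further: 0% = plate median of test compound wells and 100% = 1 µM Z-Phe-Ala-diazomethylketone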
UBC13 polyUb: inhibitors of human UBC13 polyubiquitin chain formation. P61088. TR-FRET. inhibition, % at 20 µM. hit rate 0.47% among 330,000. AID 485273; in the data active means inhibition above about 45%, passing the limit was not always enough
UCH37 inh: blocks the human deubiquitinase UCH37; AID 588478; purified proteasome/UCH37, Ub-AMC cleavage fluorescence; hit rate 0.33% among 330,000; inhibition, % (concentration not given with the values); Q9Y5K5;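 active means mean inhibition over replicate wells above about 20%, limit read from the data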;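 further: 0% = compound-free wells with enzyme and 100% = wells lacking proteasome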
Target sequence (Q9Y5K5 whole entry, looked up): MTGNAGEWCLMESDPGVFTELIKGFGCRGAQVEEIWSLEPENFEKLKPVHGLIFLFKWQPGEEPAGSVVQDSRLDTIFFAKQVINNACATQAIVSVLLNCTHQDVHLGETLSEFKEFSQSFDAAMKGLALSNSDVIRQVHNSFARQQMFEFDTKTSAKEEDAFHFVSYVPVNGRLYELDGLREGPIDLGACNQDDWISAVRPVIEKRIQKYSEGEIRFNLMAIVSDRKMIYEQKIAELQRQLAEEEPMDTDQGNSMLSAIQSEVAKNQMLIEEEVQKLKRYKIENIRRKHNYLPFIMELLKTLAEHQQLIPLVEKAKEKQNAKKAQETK
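Material: Human UCH37 enzyme supplied as purified proteasome complex | Schedule: 30 min compound-proteasome preincubation then 25 min substrate reaction, room temperature | Detection: AMC fluorescence from Ub-AMC cleavage, excitation 355 nm, emission 460 nm | Benchmarks: Wells without proteasome as full block, compound-free enzyme plus substrate as uninhibited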
Active calls of the source: *; i = inactive; nt = no result given.

SMILES | PREPL inhibitor | PP5 primary | PP1 counter | Fh CTSL1 inh | UBC13 polyUb | UCH37 inh
O=C(NCc1ccccc1)c1onc(CSc2ccccc2)c1C(=O)NCC1CC1 | 1 | 6 | 16* | 5 | 15 | 0
COc1ccc(C=NNC(=O)C2CC2)c(OC)c1OC | nt | nt | nt | nt | nt | -2
Cc1oc2c(c1C(=O)NCc1cccnc1)C(=O)c1ccccc1C2=O | 19 | -1 | 1 | 31* | -147 | 22*
Cc1nnc(N/N=C/c2ccccc2O)n1N | 20 | 2 | -1 | 20* | -32 | nt
COc1ccc(-n2nc3c(N4CCC(C(=O)N5CCCCCC5)CC4)nnc(C)c3c2C)cc1 | 43 | 1 | 7 | 28* | 3 | nt
CC1(C)Cc2c(C#N)c(N3CCN(C(=O)c4ccccc4)CC3)nc(-c3ccco3)c2CS1 | 7 | 1 | 16* | 2 | -13 | -116
O=C(/C=C/c1ccco1)NCC(=O)NN=Cc1ccc(Cl)cc1 | nt | nt | nt | nt | nt | 4
NC(=NCc1ccc2c(c1)OCO2)NC(=O)c1ccccc1 | nt | nt | nt | nt | 3 | 24*
Cc1cc(C)c2sc(N(CCN(C)C)C(=O)c3cc(Cl)sc3Cl)nc2c1 | -13 | 0 | 2 | 17* | 3 | 5
Cc1cc(-c2csc(NC(=O)C3=COCCO3)n2)c(C)n1C | 3 | -2 | 13 | 3 | -10 | nt
Cc1ccc2oc(=O)c3cc(C(=O)NCCCN4C(C)CCCC4C)sc3c2c1 (stereo not given) | 11 | 2 | 3 | 17* | 21 | -27
Cc1ccc(NC(=O)Nc2ccc3c(c2)OCO3)c(Br)c1 | 7 | -11 | 17* | 11 | -8 | 3
O=c1c2ccccc2nc(N/N=C/c2ccc(O)cc2)n1O | 1 | -1 | -3 | 1 | 8 | nt
COc1ccc(C(=O)/C=C/c2ccc(OC)cc2OC)c(O)c1 | 1 | 4 | -5 | -3 | 11 | 2
O=C(N/N=C/c1ccc([N+](=O)[O-])o1)c1cc(-c2cccc(Br)c2)nc2ccccc12 | 10 | 5 | 16* | 0 | -2 | nt
CN(C)C=NC(=O)c1cc(C(=O)c2ccc(Cl)cc2)c[nH]1 | 4 | 0 | -1 | 18* | 1 | 5
CCOc1cccc(C=NN=Cc2cccc(OCC)c2O)c1O | nt | nt | nt | nt | nt | 10
Cn1c(=O)c2c(ncn2CC(=O)NN=C/C=C/c2ccco2)n(C)c1=O | nt | nt | nt | nt | nt | 16
COC(C(=O)NN=C(C)CC(=O)Nc1ccc(N(C)C)cc1)c1ccccc1 (stereo not given) | nt | nt | nt | nt | nt | -1
Cc1ccc2nc(N(CCCN(C)C)C(=O)c3cc(-c4cccs4)nc4ccccc34)sc2c1 | 4 | 5 | 17* | -1 | 21 | -107
CC(=NNC(=O)c1ccncc1)c1c[nH]c2ccccc12 | nt | nt | nt | nt | nt | 9
CCN(CC)C(=O)c1[nH]cnc1C(=O)N[C@@H](C)C(=O)OC(C)(C)C | -3 | 1 | -5 | 4 | 3 | 32*
O=C(NN1C(=O)/C(=C\c2ccc(O)c([N+](=O)[O-])c2)SC1=S)c1ccccc1Cl | 5 | 1 | 16* | 4 | -165 | nt
Cc1ccc(Nc2cc(C)c3ccc(O)cc3n2)cc1C | 34 | 4 | 17* | 3 | 20 | nt
CCN1CCc2c(sc(N)c2C#N)C1 | 39 | 2 | -1 | -2 | -27 | -16
SMILES | PREPL inhibitor | PP5 primary | PP1 counter | Fh CTSL1 inh | UBC13 polyUb | UCH37 inh
COc1ccc(C=NNC(=O)c2ccccc2)cc1OS(=O)(=O)c1ccccc1 | nt | nt | nt | nt | nt | 5
C#CCOCCOCCOCCNc1nc(N2CCN(C(=O)[C@H](Cc3cc4ccccc4[nH]3)n3cc([C@@H](N)C(C)CC)nn3)CC2)nc(N2CCN(C(=O)[C@H](Cc3cc4ccccc4[nH]3)n3cc([C@@H](N)CC(C)C)nn3)CC2)n1 (stereo not given in full) | 69* | 1 | 19* | 1 | 61* | nt
Cc1ccc(C(=O)NN=Cc2nc3ccccc3n2C)cc1 | nt | nt | nt | nt | nt | -77
N#Cc1c(N)sc(=S)c2c1CCN(Cc1ccccc1)C2 | 74* | 2 | 20* | 109* | -14 | nt
COCCCN=C1NN=C(c2cc(C)n(Cc3ccccc3Cl)c2C)CS1 | 13 | 2 | 15* | 0 | -2 | 8
CCOC(=O)c1cc(-c2ccc(N3CCOCC3)cc2)nn1-c1ccc(F)cc1F | 12 | 3 | 17* | 7 | 1 | -3
C#CCOCCOCCOCCNc1nc(N2CCN(C(=O)[C@H]([C@@H](C)CC)n3cc(CCCN=C(N)N)nn3)CC2)nc(N2CCN(C(=O)[C@H]([C@@H](C)CC)n3cc(CCCN=C(N)N)nn3)CC2)n1 | nt | nt | nt | nt | 25 | -1
Cc1cccc(NC(=O)C2C(C(=O)O)C3C=CC2C32CC2)c1C (stereo not given) | 4 | 1 | -6 | 3 | -31 | 4
Cc1ccc(C(=O)c2ccccc2C(=O)OCC(=O)NCCc2ccc(Cl)cc2Cl)cc1 | 0 | 0 | 6 | 0 | 9 | 1
O=C(NN=Cc1cccc(OC(=O)c2ccco2)c1)c1ccc2c(c1)OCO2 | nt | nt | nt | nt | nt | 2
O=C(Nc1nc(-c2ccccc2)nc2ccccc12)c1ccc(F)cc1 | -9 | 2 | 16* | 0 | 16 | -33
O=C(O)c1ccc2[nH]c3c(c2c1)CCCC3 | nt | nt | nt | nt | -2 | 21*
CNC(=O)COC(=O)c1ccc([N+](=O)[O-])cc1Cl | -2 | 3 | -4 | 18* | -2 | 3
COc1cccc(/C=N/NC(=O)c2cc3c(OC)ccc(OC)c3[nH]2)c1O | 34 | 2 | 16* | 6 | -8 | nt
N/C(=N\OS(=O)(=O)c1ccc(Cl)cc1)c1cccnc1 | -10 | -1 | 0 | -3 | nt | 2
CC1CC(C)CN(S(=O)(=O)c2ccc(NC(=S)NC(=O)c3ccccc3)cc2)C1 (stereo not given) | 0 | 2 | -4 | 19* | -5 | 3
CCCCn1c(SCC(=O)Nc2cccc(OC)c2)nc2ccc(N3CCOCC3)cc2c1=O | 0 | 6 | 12 | 14 | 25 | -34
CCc1ccc(C(=O)CN(C#N)c2nc(C)cc(C)n2)cc1 | 30 | 1 | 1 | 58* | -9 | 3
Cc1ccc(C=Nn2c(C)nnc2C)cc1 | nt | nt | nt | nt | nt | 0
CC(C)C(NC(=O)c1ccco1)C(=O)NCC(c1ccco1)N1CCCCC1 (stereo not given) | -2 | -4 | 4 | 79* | -6 | -1
Cc1ccc(NC(=S)c2nc3ccccc3[nH]2)c(C)c1 | 1 | 5 | 1 | 3 | -22 | -1
Cc1ccc(Sc2oc(C=Nn3cnnc3)cc2Br)cc1 | nt | nt | nt | nt | nt | -6
CC(=O)N1c2ccc(Cl)cc2C2C=CCC2C1c1cccc2ccccc12 (stereo not given) | -12 | 1 | 1 | 1 | nt | 48*
O=C(NNc1c2ccccc2nc2ccccc12)c1ccc(O)cc1 | 36 | 2 | -2 | 0 | -397 | 4
